Entries after “also recorded” stand apart in the source; their conditions may differ. Like-named read-outs stand apart in the source and are kept apart here.
Tests used:
NMDAR [1] = test: NMDA-induced increase in [Ca2+]c, calcium imaging; assay type: cell-based, rat; settings: for IC50: read-out: IC50, inhibition of NMDA-induced increases in [Ca2+]c
[2] = system: NCXrev (reverse Na+/Ca2+ exchanger); test: Gramicidin-induced; assay type: cell-based, rat; settings: for efficacy of inhibition of gramicidin-induced increase in [Ca2+]c / IC50: 5 μM gramicidin; for efficacy of inhibition of gramicidin-induced increase in [Ca2+]c: 1 μM MK801, 50 μM memantine, 200 μM AP-5 (Fig. 3); for IC50: read-out: IC50, inhibition of gramicidin-induced increase in [Ca2+]c, bath with 5 μM nifedipine and 1 mM ouabain, Suppl. Fig. 6
[3] = system: cultured hippocampal neurons; assay type: cell-based, rat
[4] = system: cultured hippocampal neurons; test: NMDA-induced DCD, calcium imaging; assay type: cell-based, rat; settings: 30 μM NMDA plus 10 μM glycine; MK801 1 μM, memantine 10 μM, AP-5 20 μM; Suppl. Fig. 3
NMDAR [5] = test: NMDA-induced ion currents, whole-cell voltage-clamp; assay type: cell-based, rat
[6] = system: cultured hippocampal neurons; test: Glutamate-induced increase in [Na+]c, fluorescence imaging; assay type: cell-based, rat; settings: 25 μM glutamate plus 10 μM glycine; for effect on glutamate-induced increases in [Na+]c: SBFI, 1 μM MK801, 50 μM memantine, 200 μM AP-5; for effect on glutamate-induced increase in [Na+]c: Sodium Green, 10 μM EIPA, 10 μM MK801
[7] = system: cultured hippocampal neurons; test: Glutamate-induced plasma membrane depolarization; assay type: cell-based, rat; settings: Annine-6plus; 25 μM glutamate plus 10 μM glycine; 1 μM MK801, 50 μM memantine, 200 μM AP-5
In short: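 Rat P1 hippocampal neurons, glia-free, 12–14 DIV, in standard NaCl bath (pH 7.4). Loaded with 4 μM Annine-6plus for 5 min at room temperature; excitation 480 nm, emission >570 nm; F480 expressed as F/F0. Inhibitors in 0.2% DMSO. 142 mM KCl substituted for NaCl at end for full depolarization. Depolarization shown as % resting potential over time; mean ± s.e.m., n=3.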

[8] = system: cultured hippocampal neurons; test: NMDA-induced increase in [Na+]c; assay type: cell-based, rat; settings: MK801 1 μM, memantine 10 μM, AP-5 20 μM; Suppl. Fig. 4
[9] = system: cultured hippocampal neurons; test: NMDA-induced plasma membrane depolarization; assay type: cell-based, rat; settings: 30 μM NMDA plus 10 μM glycine; MK801 1 μM, memantine 10 μM, AP-5 20 μM; Suppl. Fig. 5
NCXrev = test: NCXrev-mediated ion currents, voltage ramp whole-cell patch-clamp; assay type: cell-based, rat; settings: 5 mM Ni2+, 10 μM KB-R7943, 10 μM MK801, 50 μM memantine, 50 μM AP-5
forward mode of NCX = test: Forward mode of NCX; assay type: cell-based; settings: authors' unpublished data
[10] = system: cultured hippocampal neurons; settings: CNQX 10–100 μM; ref Brustovetsky et al., 2011; cited from earlier work
NMDAR [11] = settings: read-out: IC50, inhibition of NMDAR; ref Brustovetsky et al., 2011; cited from earlier work
neurons = settings: ref Levy and Lipton, 1990; cited from earlier work
[12] = rat cultured hippocampal neurons, Suppl. Fig. 1
[13] = whole-cell voltage-clamp, Suppl. Fig. 2

| Compound | extent of inhibition of NMDA-induced increases in [Ca2+]c (NMDAR [1]; [12]) | IC50 (NMDAR [1]; [12]) [nM] | efficacy of inhibition of gramicidin-induced increase in [Ca2+]c [2] | IC50 [2] [nM] | effect on glutamate-induced DCD [3] | effect on DCD induced by NMDA [4] | effect on NMDA-induced ion currents (NMDAR [5]; [13]) | effect on glutamate-induced increases in [Na+]c [6] | effect on glutamate-induced increase in [Na+]c [6] | effect on glutamate-induced plasma membrane depolarization [7] | effect on [Na+]c elevated after NMDA application [8] | effect on plasma membrane depolarization induced by NMDA [9] | effect on NCXrev-mediated ion currents (NCXrev) | effect on forward mode of NCX (forward mode of NCX) | further results |
| --- | --- | --- | --- | --- | --- | --- | --- | --- | --- | --- | --- | --- | --- | --- | --- |
| C[C@]12N[C@H](Cc3ccccc31)c1ccccc12 [MK801] | completely inhibited | 200 ± 40 | very effectively inhibited | 500 ± 80 | completely prevented | completely prevented DCD | inhibited NMDA-induced ion currents | neither attenuated | failed to prevent or diminish | nor prevented | significantly lowered | completely prevented | inhibited | not affected |  |
| CCN(c1nc(N)c(C(=O)NC(=N)N)nc1Cl)C(C)C [EIPA, 5-(N-ethyl-N-isopropyl)amiloride] |  |  |  |  | failed to prevent or attenuate |  |  |  | significantly attenuated |  |  |  |  |  | effect on NMDA-induced increase in [Ca2+]c (NMDAR [1]; EIPA 10 μM, Suppl. Fig. 9): inhibited neither NMDAR nor NCXrev; effect on gramicidin-induced increase in [Ca2+]c ([2]; EIPA 10 μM, Suppl. Fig. 9): inhibited neither NMDAR nor NCXrev |
| N#Cc1cc2[nH]c(=O)c(=O)[nH]c2cc1[N+](=O)[O-] [CNQX, 6-cyano-7-nitroquinoxaline-2,3-dione] |  |  |  |  |  |  |  |  |  |  |  |  |  |  | effect on glutamate-induced DCD [10]: had no effect |
| N=C(N)SCCc1ccc(OCc2ccc([N+](=O)[O-])cc2)cc1 [KB-R7943] |  |  |  |  | failed to prevent DCD |  |  |  |  |  |  |  | strongly attenuated |  | IC50 (NMDAR [11]): 13400 ± 3600 nM |
| CC12CC3CC(C)(C1)CC(N)(C3)C2 [memantine] |  |  | very effectively inhibited | 17100 ± 240 | completely prevented | completely prevented DCD |  | neither attenuated |  | nor prevented | significantly lowered | completely prevented | inhibited | not affected | extent of inhibition of NMDA-induced increases in [Ca2+]c (NMDAR [1]): completely inhibited; IC50 (NMDAR [1]): 3600 ± 50 nM; effect on NMDA-induced ion currents (NMDAR [5]): inhibited NMDA-induced ion currents |
| N[C@H](CCCP(=O)(O)O)C(=O)O [AP-5, D-(−)-2-Amino-5-phosphonopentanoic acid] | completely inhibited | 2200 ± 30 | much less efficacious | 2800 ± 700 | failed to prevent DCD; also recorded: failed to prevent or attenuate | completely prevented DCD | inhibited NMDA-induced ion currents | neither attenuated |  | nor prevented | significantly lowered | completely prevented | practically without effect |  | neuroprotection against glutamate excitotoxicity (neurons): only moderately effective |

Reference: paper PMC3299854 (Neurobiology of Disease, 2012)
